“And” between values parts separate entries of the source, which are not always exact repeats. Identical values can stand only once.
Test system: Fibroblast
Assay: Multiplex assay against human fibroblast
Format: toxicity, cell-based
In short: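 Live cells carried four stains from seeding: Hoechst33342, BioTracker Green Microtubule Cytoskeleton Dye, MitoTracker Red and Annexin V Alexa Fluor 680. They were imaged on a CQ1 microscope at 37°C and 5% CO2 after compound addition. Using CellPathfinder machine-learning gating, cells were split into Hoechst high-intensity objects or normal cells, normal cells into healthy, pyknosed or fragmented nuclei, and pyknosed cells into mitotic or apoptotic; tubulin, mitochondrial-mass and membrane-permeability phenotypes are per cents of healthy-nucleus cells.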

[1] = 12 h, 1 µM, compound concentration 1 uM
[2] = 12 h, 10 µM, compound concentration 10 uM
[3] = 24 h, 1 µM, compound concentration 1 uM
[4] = 24 h, 10 µM, compound concentration 10 uM
[5] = 48 h, 1 µM, compound concentration 1 uM
[6] = 48 h, 10 µM, compound concentration 10 uM

SMILES: COc1ccc(-n2c(C)c([N+](=O)[O-])c3ccc(O)cc32)cc1
- Population Apoptotic (%) [1]: 18% and 14.29%
- Population Fragmented Nuclei (%) [1]: 8.91% and 3.57%
- Population Healthy Nuclei (%) [1]: 66.34% and 79.76%
- Population Hoechst High Intensity Objects (%) [1]: 0%
- Population Membrane Permeable-Phenotype (%) [1]: 5.97% and 4.48%
- Population Mitochondria Different-Phenotype (%) [1]: 7.46%
- Population Mitotic Cells (%) [1]: 82% and 85.71%
- Population Normal (%) [1]: 100%
- Population Pyknosed Nuclei (%) [1]: 24.75% and 16.67%
- Population Tubulin-Different-Phenotype (%) [1]: 13.43% and 18.66%
- Total Cell Count [1]: 202 and 168
- Population Apoptotic (%) [2]: 17.65% and 23.08%
- Population Fragmented Nuclei (%) [2]: 6.97% and 4.59%
- Population Healthy Nuclei (%) [2]: 67.66% and 77.52%
- Population Hoechst High Intensity Objects (%) [2]: 0%
- Population Membrane Permeable-Phenotype (%) [2]: 5.15% and 4.73%
- Population Mitochondria Different-Phenotype (%) [2]: 6.62% and 11.24%
- Population Mitotic Cells (%) [2]: 82.35% and 76.92%
- Population Normal (%) [2]: 100%
- Population Pyknosed Nuclei (%) [2]: 25.37% and 17.89%
- Population Tubulin-Different-Phenotype (%) [2]: 14.71% and 28.4%
- Total Cell Count [2]: 201 and 218
- Population Apoptotic (%) [3]: 9.52% and 17.86%
- Population Fragmented Nuclei (%) [3]: 11.01% and 2.84%
- Population Healthy Nuclei (%) [3]: 69.72% and 81.25%
- Population Hoechst High Intensity Objects (%) [3]: 0%
- Population Membrane Permeable-Phenotype (%) [3]: 4.61% and 4.2%
- Population Mitochondria Different-Phenotype (%) [3]: 3.29% and 5.59%
- Population Mitotic Cells (%) [3]: 90.48% and 82.14%
- Population Normal (%) [3]: 100%
- Population Pyknosed Nuclei (%) [3]: 19.27% and 15.91%
- Population Tubulin-Different-Phenotype (%) [3]: 10.53% and 19.58%
- Total Cell Count [3]: 218 and 176
- Population Apoptotic (%) [4]: 15.38% and 16.67%
- Population Fragmented Nuclei (%) [4]: 4.88% and 5%
- Population Healthy Nuclei (%) [4]: 76.1% and 84.09%
- Population Hoechst High Intensity Objects (%) [4]: 0%
- Population Membrane Permeable-Phenotype (%) [4]: 3.85% and 2.7%
- Population Mitochondria Different-Phenotype (%) [4]: 8.33% and 6.49%
- Population Mitotic Cells (%) [4]: 84.62% and 83.33%
- Population Normal (%) [4]: 100%
- Population Pyknosed Nuclei (%) [4]: 19.02% and 10.91%
- Population Tubulin-Different-Phenotype (%) [4]: 15.38% and 20.54%
- Total Cell Count [4]: 205 and 220
- Population Apoptotic (%) [5]: 26.32% and 22.22%
- Population Fragmented Nuclei (%) [5]: 9.8% and 4.74%
- Population Healthy Nuclei (%) [5]: 82.45% and 85.79%
- Population Hoechst High Intensity Objects (%) [5]: 0%
- Population Membrane Permeable-Phenotype (%) [5]: 0% and 1.84%
- Population Mitochondria Different-Phenotype (%) [5]: 9.41% and 2.45%
- Population Mitotic Cells (%) [5]: 73.68% and 77.78%
- Population Normal (%) [5]: 100%
- Population Pyknosed Nuclei (%) [5]: 7.76% and 9.47%
- Total Cell Count [5]: 245 and 190
- Population Apoptotic (%) [6]: 28.57% and 38.89%
- Population Fragmented Nuclei (%) [6]: 7.73% and 4.61%
- Population Healthy Nuclei (%) [6]: 85.51% and 78.8%
- Population Hoechst High Intensity Objects (%) [6]: 0%
- Population Membrane Permeable-Phenotype (%) [6]: 3.39% and 7.02%
- Population Mitochondria Different-Phenotype (%) [6]: 10.17% and 5.85%
- Population Mitotic Cells (%) [6]: 71.43% and 61.11%
- Population Normal (%) [6]: 100%
- Population Pyknosed Nuclei (%) [6]: 6.76% and 16.59%
- Population Tubulin-Different-Phenotype (%) [6]: 10.17% and 28.07%
- Total Cell Count [6]: 207 and 217

SMILES: CNc1nc(NCc2ncccn2)c2c(-c3ccc4ncccc4c3)c[nH]c2n1
- Population Fragmented Nuclei (%) [1]: 13.9% and 7.14%
- Population Healthy Nuclei (%) [1]: 54.01% and 75.6%
- Population Hoechst High Intensity Objects (%) [1]: 0%
- Population Membrane Permeable-Phenotype (%) [1]: 2.97% and 3.94%
- Population Mitochondria Different-Phenotype (%) [1]: 7.92% and 10.24%
- Population Mitotic Cells (%) [1]: 95% and 75.86%
- Population Normal (%) [1]: 100%
- Population Pyknosed Nuclei (%) [1]: 32.09% and 17.26%
- Population Tubulin-Different-Phenotype (%) [1]: 11.88% and 22.83%
- Total Cell Count [1]: 187 and 168
- Population Apoptotic (%) [2]: 15.15% and 23.33%
- Population Fragmented Nuclei (%) [2]: 8.7% and 4.55%
- Population Healthy Nuclei (%) [2]: 70.81% and 81.82%
- Population Hoechst High Intensity Objects (%) [2]: 0%
- Population Membrane Permeable-Phenotype (%) [2]: 15.79% and 10%
- Population Mitochondria Different-Phenotype (%) [2]: 16.67% and 13.89%
- Population Mitotic Cells (%) [2]: 84.85% and 76.67%
- Population Normal (%) [2]: 100%
- Population Pyknosed Nuclei (%) [2]: 20.5% and 13.64%
- Population Tubulin-Different-Phenotype (%) [2]: 33.33% and 51.67%
- Total Cell Count [2]: 161 and 220
- Population Fragmented Nuclei (%) [3]: 11.26% and 5.29%
- Population Healthy Nuclei (%) [3]: 65.37% and 85.29%
- Population Hoechst High Intensity Objects (%) [3]: 0%
- Population Membrane Permeable-Phenotype (%) [3]: 1.99% and 6.21%
- Population Mitochondria Different-Phenotype (%) [3]: 3.31% and 4.83%
- Population Mitotic Cells (%) [3]: 98.15% and 87.5%
- Population Normal (%) [3]: 100%
- Population Pyknosed Nuclei (%) [3]: 23.38% and 9.41%
- Population Tubulin-Different-Phenotype (%) [3]: 12.58% and 11.72%
- Total Cell Count [3]: 231 and 170
- Population Apoptotic (%) [4]: 23.08% and 26.09%
- Population Fragmented Nuclei (%) [4]: 8.06% and 4.98%
- Population Healthy Nuclei (%) [4]: 77.96% and 84.62%
- Population Hoechst High Intensity Objects (%) [4]: 0%
- Population Membrane Permeable-Phenotype (%) [4]: 2.76% and 4.28%
- Population Mitochondria Different-Phenotype (%) [4]: 11.72% and 12.83%
- Population Mitotic Cells (%) [4]: 76.92% and 73.91%
- Population Normal (%) [4]: 100%
- Population Pyknosed Nuclei (%) [4]: 13.98% and 10.41%
- Population Tubulin-Different-Phenotype (%) [4]: 37.24% and 52.41%
- Total Cell Count [4]: 186 and 221
- Population Apoptotic (%) [5]: 11.76% and 6.67%
- Population Fragmented Nuclei (%) [5]: 8.43% and 2.79%
- Population Healthy Nuclei (%) [5]: 85.06% and 88.83%
- Population Hoechst High Intensity Objects (%) [5]: 0%
- Population Membrane Permeable-Phenotype (%) [5]: 1.35% and 4.4%
- Population Mitochondria Different-Phenotype (%) [5]: 11.26% and 5.66%
- Population Mitotic Cells (%) [5]: 88.24% and 93.33%
- Population Normal (%) [5]: 100%
- Population Pyknosed Nuclei (%) [5]: 6.51% and 8.38%
- Total Cell Count [5]: 261 and 179
- Population Apoptotic (%) [6]: 23.08% and 42.86%
- Population Fragmented Nuclei (%) [6]: 11.86% and 6.28%
- Population Healthy Nuclei (%) [6]: 81.44% and 90.58%
- Population Hoechst High Intensity Objects (%) [6]: 0%
- Population Membrane Permeable-Phenotype (%) [6]: 5.06% and 7.92%
- Population Mitotic Cells (%) [6]: 76.92% and 57.14%
- Population Normal (%) [6]: 100%
- Population Pyknosed Nuclei (%) [6]: 6.7% and 3.14%
- Population Tubulin-Different-Phenotype (%) [6]: 18.35% and 54.46%
- Total Cell Count [6]: 194 and 223

SMILES: C[C@@H]1CN(Cc2ccc(F)cc2)CCN1C(=O)COc1ccc(Cl)cc1NC(N)=O [BX 471 FREE BASE]
- Population Apoptotic (%) [1]: 23% and 38%
- Population Fragmented Nuclei (%) [1]: 10% and 26%
- Population Healthy Nuclei (%) [1]: 73% and 47%
- Population Hoechst High Intensity Objects (%) [1]: 3% and 7%
- Population Mitotic Cells (%) [1]: 76% and 61%
- Population Normal (%) [1]: 96% and 92%
- Population Pyknosed Nuclei (%) [1]: 15% and 26%
- Population Tubulin-Different-Phenotype (%) [1]: 35% and 48%
- Total Cell Count [1]: 138 and 182
- Population Apoptotic (%) [2]: 38% and 40%
- Population Fragmented Nuclei (%) [2]: 27% and 36%
- Population Healthy Nuclei (%) [2]: 45% and 27%
- Population Hoechst High Intensity Objects (%) [2]: 7% and 11%
- Population Mitotic Cells (%) [2]: 61% and 60%
- Population Normal (%) [2]: 92% and 88%
- Population Pyknosed Nuclei (%) [2]: 26% and 35%
- Population Tubulin-Different-Phenotype (%) [2]: 81% and 77%
- Total Cell Count [2]: 240 and 126
- Population Apoptotic (%) [3]: 52% and 51%
- Population Fragmented Nuclei (%) [3]: 13% and 20%
- Population Healthy Nuclei (%) [3]: 74% and 52%
- Population Hoechst High Intensity Objects (%) [3]: 0% and 6%
- Population Mitotic Cells (%) [3]: 47% and 48%
- Population Normal (%) [3]: 99% and 93%
- Population Pyknosed Nuclei (%) [3]: 11% and 27%
- Population Tubulin-Different-Phenotype (%) [3]: 33% and 52%
- Total Cell Count [3]: 147 and 160
- Population Apoptotic (%) [4]: 43% and 46%
- Population Fragmented Nuclei (%) [4]: 28% and 34%
- Population Healthy Nuclei (%) [4]: 43% and 36%
- Population Hoechst High Intensity Objects (%) [4]: 4% and 8%
- Population Mitotic Cells (%) [4]: 56% and 53%
- Population Normal (%) [4]: 95% and 91%
- Population Pyknosed Nuclei (%) [4]: 28% and 29%
- Population Tubulin-Different-Phenotype (%) [4]: 75% and 89%
- Total Cell Count [4]: 225 and 118
- Population Apoptotic (%) [5]: 55% and 63%
- Population Fragmented Nuclei (%) [5]: 16% and 31%
- Population Healthy Nuclei (%) [5]: 67% and 55%
- Population Hoechst High Intensity Objects (%) [5]: 5%
- Population Mitotic Cells (%) [5]: 45% and 36%
- Population Normal (%) [5]: 94% and 97%
- Population Pyknosed Nuclei (%) [5]: 15% and 13%
- Population Tubulin-Different-Phenotype (%) [5]: 40% and 54%
- Total Cell Count [5]: 138 and 172
- Population Apoptotic (%) [6]: 58% and 41%
- Population Fragmented Nuclei (%) [6]: 31% and 42%
- Population Healthy Nuclei (%) [6]: 49% and 42%
- Population Hoechst High Intensity Objects (%) [6]: 7% and 6%
- Population Mitotic Cells (%) [6]: 41% and 58%
- Population Normal (%) [6]: 92% and 93%
- Population Pyknosed Nuclei (%) [6]: 18% and 14%
- Population Tubulin-Different-Phenotype (%) [6]: 77% and 91%
- Total Cell Count [6]: 234 and 122

Source: ChEMBL document CHEMBL5724801, “EUbOPEN Chemogenomics Library - Multiplex” (2024)
